Data reported in ChEMBL document CHEMBL3870337, “Development of a triazole class of highly potent Porcn inhibitors” (Bioorg Med Chem Lett, 2016).
Activity calls are given as the source filed them. No cut-off for these calls is given here.

system: not listed separately; experiment: Half life in ICR/CD-1 mouse liver S9 fraction at 2 uM in presence of NADPH by LC-MS/MS analysis; assay type: ADME, subcellular; settings: s9, 2 µM

| t1/2 [h] | Compound |
| --- | --- |
| 0.25 | O=C(CSc1nnc(-c2ccncc2)n1-c1ccccc1)Nc1ccc(-c2cccnc2)cc1 |
| 3.33 | O=C(Cn1cc(-c2ccncc2)nn1)Nc1ccc(-c2ccccc2)cn1 |

system: not listed separately; experiment: Half life in mouse plasma at 2 uM in presence of NADPH by LC-MS/MS analysis; assay type: ADME, cell-free; settings: not given

| t1/2 [h] | Compound |
| --- | --- |
| < 0.083 | O=C(CSc1nnc(-c2ccncc2)n1-c1ccccc1)Nc1ccc(-c2cccnc2)cc1 |
| 1.67 | O=C(Cn1cc(-c2ccncc2)nn1)Nc1ccc(-c2ccccc2)cn1 |
| 2.17 | O=C(Cn1nnc(-c2ccncc2)c1-c1ccccc1)Nc1ccc(-c2ccccc2)cn1 |

molecular target: T1, Protein-serine O-palmitoleoyltransferase porcupine (Mus musculus, UniProt Q9JJJ7); experiment: Inhibition of porcupine-mediated Wnt signaling in mouse L-cells after 24 hrs by springerImage-Topflash reporter assay; settings: not given
T1 sequence (Q9JJJ7 whole entry): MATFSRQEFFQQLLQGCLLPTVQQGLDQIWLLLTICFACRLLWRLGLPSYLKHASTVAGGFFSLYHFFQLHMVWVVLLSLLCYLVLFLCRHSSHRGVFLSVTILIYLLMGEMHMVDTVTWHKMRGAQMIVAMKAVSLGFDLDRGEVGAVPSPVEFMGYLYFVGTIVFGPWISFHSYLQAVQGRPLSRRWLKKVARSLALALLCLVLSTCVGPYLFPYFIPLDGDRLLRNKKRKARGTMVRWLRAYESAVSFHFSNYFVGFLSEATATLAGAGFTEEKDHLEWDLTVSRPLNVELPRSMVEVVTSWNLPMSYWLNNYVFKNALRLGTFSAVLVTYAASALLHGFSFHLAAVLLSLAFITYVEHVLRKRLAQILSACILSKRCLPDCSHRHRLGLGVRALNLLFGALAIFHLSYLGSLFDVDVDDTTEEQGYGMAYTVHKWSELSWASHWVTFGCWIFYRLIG

| EC50 [nM] | Compound |
| --- | --- |
| 80000 | O=C(Cn1nnc(-c2ccncc2)c1-c1ccccc1)Nc1ncc(-c2ccccc2)s1 |
| 18 | COc1ccc(-c2nnn(CC(=O)Nc3ccc(-c4ccccc4)cn3)c2-c2ccccc2)cc1 |
| 0.6 | O=C(Cn1nnc(-c2ccncc2)c1-c1ccccc1)Nc1ccc(-c2ccoc2)cn1 |
| > 1000 | O=C(Cn1nnc(-c2ccncc2)c1-c1ccccc1)Nc1ccc(N2CCCCC2)cn1 |
| 3 | CC(C(=O)Nc1ccc(-c2ccccc2)cn1)n1nnc(-c2ccncc2)c1-c1ccccc1 (stereo unspecified) |
| 200 | O=C(Cn1nnc(-c2ccncc2)c1-c1ccccc1)Nc1ccc(-c2cccnc2)cc1 |
| 0.13 | O=C(Cn1nnc(-c2ccnc(F)c2)c1-c1ccccc1)Nc1ccc(-c2ccccc2)cn1 |
| 0.18 | COc1ccc(-c2c(-c3ccncc3)nnn2CC(=O)Nc2ccc(-c3ccccc3)cn2)cc1 |
| 0.65 | O=C(Cn1nnc(-c2ccncc2)c1-c1ccccc1)Nc1ccc(-c2ccsc2)cn1 |
| 0.2 | O=C(Cn1nnc(-c2ccncc2)c1-c1ccccc1)Nc1ccc(-c2ccccc2)nc1 |
| 0.48 | N#Cc1ccc(-c2c(-c3ccncc3)nnn2CC(=O)Nc2ccc(-c3ccccc3)cn2)cc1 |
| 9 | O=C(Cn1cc(-c2ccncc2)nn1)Nc1ccc(-c2ccccc2)cn1 |
| > 5000 | O=C(Cn1cc(-c2ccccc2)nn1)Nc1ccc(-c2ccccc2)cn1 |
| > 5000 | O=C(Cn1cc(-c2ccccn2)nn1)Nc1ccc(-c2ccccc2)cn1 |
| 500 | O=C(Cn1nnc(-c2ccccc2C(F)(F)F)c1-c1ccccc1)Nc1ccc(-c2ccccc2)cn1 |
| 270 | O=C(Cn1nnc(-c2ccncc2)c1-c1ccccc1)Nc1cccc(-c2ccccc2)c1 |
| 0.6 | O=C(Cn1nnc(-c2ccnc(C(F)(F)F)c2)c1-c1ccccc1)Nc1ccc(-c2ccccc2)cn1 |
| 6.5 | O=C(Cn1nnc(-c2ccncc2)c1-c1cccc2ccccc12)Nc1ccc(-c2ccccc2)cn1 |
| > 1000 | O=C(Cn1nnc(-c2ccncc2)c1-c1ccccc1)Nc1ccc(-c2cccnc2)cn1 |

| EC50 [nM] | Compound |
| --- | --- |
| 5 | O=C(Cn1nnc(-c2cccnc2)c1-c1ccccc1)Nc1ccc(-c2ccccc2)cn1 |
| 0.3 | O=C(Cn1nnc(-c2ccncc2)c1-c1ccc(C(F)(F)F)cc1)Nc1ccc(-c2ccccc2)cn1 |
| 0.4 | O=C(Cn1nnc(-c2ccncc2)c1-c1ccccc1)Nc1ccc(-c2ccco2)cn1 |
| 0.08 | O=C(Cn1nnc(-c2ccncc2)c1-c1ccccc1)Nc1ccc(-c2ccccc2)cn1 |
| 1.8 | O=C(Cn1nnc(-c2ccncc2)c1-c1ccccc1)Nc1ccc(-c2ccccn2)cc1 |
| 8 | O=C(Cn1nnc(-c2ccncc2)c1-c1ccccc1)Nc1ccc(N2CCCCC2)cc1 |
| 2500 | O=C(Cn1nnc(-c2ccccn2)c1-c1ccccc1)Nc1ccc(-c2ccccc2)cn1 |
| 40 | Cc1ccccc1-c1c(-c2ccncc2)nnn1CC(=O)Nc1ccc(-c2ccccc2)cn1 |
| 9 | COc1ccccc1-c1c(-c2ccncc2)nnn1CC(=O)Nc1ccc(-c2ccccc2)cn1 |
| 0.4 | Cc1cccc(-c2c(-c3ccncc3)nnn2CC(=O)Nc2ccc(-c3ccccc3)cn2)c1 |
| 100 | O=C(Cn1cc(-c2cccnc2)nn1)Nc1ccc(-c2ccccc2)cn1 |
| 0.7 | CCOC(=O)c1ccc(-c2c(-c3ccncc3)nnn2CC(=O)Nc2ccc(-c3ccccc3)cn2)cc1 |
| 0.14 | Cc1cc(-c2nnn(CC(=O)Nc3ccc(-c4ccccc4)cn3)c2-c2ccccc2)ccn1 |
| 12 | CCC(C(=O)Nc1ccc(-c2ccccc2)cn1)n1nnc(-c2ccncc2)c1-c1ccccc1 (stereo unspecified) |
| 0.2 | O=C(Cn1nnc(-c2ccncc2)c1-c1ccc(F)cc1)Nc1ccc(-c2ccccc2)cn1 |
| 400 | O=C(Cn1nnc(-c2ccccc2)c1-c1ccccc1)Nc1ccc(-c2ccccc2)cn1 |
| 1.8 | O=C(Cn1nnc(-c2ccncc2)c1-c1ccccc1)Nc1ccc(-c2cncnc2)cn1 |
| 8 | O=C(Cn1nnc(-c2ccncc2)c1-c1ccccc1)Nc1ncc(-c2ccccc2)cn1 |
| 7 | O=C(Cn1nnc(-c2ccncc2)c1-c1ccccc1)Nc1ccc(-c2ccncc2)cc1 |

molecular target: T2, Protein-serine O-palmitoleoyltransferase porcupine (Homo sapiens) (UniProt Q9H237); experiment: Inhibition of porcupine-mediated phosphorylation of dishevelled 2/3 in human HeLa cells at 1 uM after 24 hrs by Western blot analysis; assay type: cell-based; settings: not given
T2 sequence (whole entry): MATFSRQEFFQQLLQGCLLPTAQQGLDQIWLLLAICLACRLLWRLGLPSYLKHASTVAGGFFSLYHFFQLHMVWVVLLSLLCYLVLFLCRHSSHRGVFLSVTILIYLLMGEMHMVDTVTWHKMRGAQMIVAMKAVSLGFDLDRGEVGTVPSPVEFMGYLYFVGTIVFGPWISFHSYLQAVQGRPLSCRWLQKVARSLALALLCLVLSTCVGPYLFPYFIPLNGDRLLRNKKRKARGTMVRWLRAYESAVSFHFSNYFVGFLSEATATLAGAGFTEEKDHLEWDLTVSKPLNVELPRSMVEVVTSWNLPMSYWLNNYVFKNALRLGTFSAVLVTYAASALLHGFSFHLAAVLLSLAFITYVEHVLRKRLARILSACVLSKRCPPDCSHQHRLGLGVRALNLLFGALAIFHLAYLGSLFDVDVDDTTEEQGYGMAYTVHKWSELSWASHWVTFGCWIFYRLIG
Method in brief: (§1)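 HeLa cells, which have high cell-autonomous Wnt signalling, were treated for 24 h with compound, the LGK974 reference or DMSO vehicle. Cell lysates were then analysed by Western blot for phosphorylation of LRP6 and of Dvl2/3, used as biochemical markers of Wnt pathway activity.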

| inhibition | Compound |
| --- | --- |
| Active | O=C(Cn1nnc(-c2ccncc2)c1-c1ccccc1)Nc1ccc(-c2ccccc2)cn1 |

molecular target: T2, Protein-serine O-palmitoleoyltransferase porcupine (Homo sapiens); experiment: Inhibition of porcupine-mediated phosphorylation of LRP6 in human HeLa cells at 1 uM after 24 hrs by Western blot analysis; assay type: cell-based; settings: not given; method in brief: as §1

| inhibition | Compound |
| --- | --- |
| Active | O=C(Cn1nnc(-c2ccncc2)c1-c1ccccc1)Nc1ccc(-c2ccccc2)cn1 |

system: not listed separately; experiment: Stability in mouse plasma at 2 uM in presence of NADPH by LC-MS/MS analysis; settings: not given

| half-life at 2 µM [h] | Compound |
| --- | --- |
| > 4 | O=C(Cn1nnc(-c2ccncc2)c1-c1ccccc1)Nc1ccc(-c2ccccc2)cn1 |
